# Test results published in ChEMBL document CHEMBL1165950, “Design and synthesis of new potent anticancer pyrazoles with high FLT3 kinase inhibitory selectivity” (Bioorg Med Chem, 2010).
# Tests used:
# Assay type in all cases: functional
# UACC-257 = assay: Growth inhibition of human UACC257 cells after 48 hrs by sulforhodamine B assay; conditions: UACC-257, 48 h; for CC50: read-out: LC50 (the source's name)
# In short: (§1)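 NCI 60-cell screen, five-dose mode. Cells grown in RPMI 1640 with 5% FBS and 2 mM L-glutamine and plated at 5000-40,000 cells/well according to doubling time. After 24 h preincubation, a Tz plate was TCA-fixed. Five concentrations (10-fold or 1/2 log dilutions) were applied for 48 h at 37 °C. SRB staining read at 515 nm. IC50 taken from [(Ti-Tz)/(C-Tz)]×100 = 50.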
# [1] = Cytotoxicity against human Hs 578T cells assessed as cell growth at 1 uM after 48 hrs by sulforhodamine B assay; conditions: read-out: Activity
# IGROV-1 = assay: Cytotoxicity against human IGROV1 cells assessed as cell growth at 10 uM after 48 hrs by sulforhodamine B assay; conditions: IGROV-1, 48 h, read-out: Activity
# SK-MEL-28 = assay: Cytotoxicity against human SK-MEL-28 cells assessed as cell growth at 10 uM; conditions: read-out: Activity
# In short: (§2)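 NCI-60 screen: cells grown in RPMI 1640 with 5% FBS and 2 mM L-glutamine, plated at 5000–40,000 cells/well according to doubling time, and preincubated 24 h at 37 °C, 5% CO2. The single 10 µM dose (DMSO stock) was added, then incubated 48 h. Cells were TCA-fixed and stained with 0.4% SRB, read at 515 nm, and growth % calculated against time-zero and control plates.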
# COLO 205 = assay: Cytotoxicity against human COLO205 cells assessed as cell growth at 0.01 uM after 48 hrs by sulforhodamine B assay; conditions: COLO 205, 48 h, read-out: Activity
# In short: (§3)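 NCI-60 five-dose screen. Cells were grown in RPMI 1640 with 5% FBS and 2 mM L-glutamine, plated at 5000–40,000 cells/well and preincubated for 24 h. Time-zero plates were TCA-fixed. DMSO-solubilized drug was added at five concentrations (10-fold or ½-log serial dilutions) for 48 h at 37 °C, 5% CO2. Cells were TCA-fixed, stained with 0.4% SRB and read at 515 nm. Percent growth used time-zero, control and test absorbances.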
# UO-31 = assay: Cytotoxicity against human UO31 cells assessed as cell growth at 1 uM after 48 hrs by sulforhodamine B assay; conditions: UO-31, 48 h, read-out: Activity
# SN12C = assay: Cytotoxicity against human SN12C cells assessed as cell growth at 0.01 uM after 48 hrs by sulforhodamine B assay; conditions: read-out: Activity
# 786-0 = assay: Cytotoxicity against human 786-0 cells assessed as cell growth at 10 uM; conditions: read-out: Activity
# In short: (§4)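 Single-dose NCI-60 screen at 10 µM. Cells were grown in RPMI 1640 with 5% FBS and 2 mM L-glutamine, then treated for 48 h at 37 °C. Protein was measured by SRB staining with absorbance at 515 nm. Percentage growth was recorded, and inhibition percentage was calculated as 100 minus growth percentage.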
# HT-29 = assay: Cytotoxicity against human HT-29 cells assessed as cell growth at 0.001 uM after 48 hrs by sulforhodamine B assay; conditions: HT-29, 48 h, read-out: Activity
# CCRF-CEM = assay: Cytotoxicity against human CCRF-CEM cells assessed as cell growth at 100 nM after 48 hrs by sulforhodamine B assay; conditions: read-out: Activity; in short: as §3
# SNB-75 [2] = assay: Cytotoxicity against human SNB75 cells assessed as cell growth at 1 uM after 48 hrs by sulforhodamine B assay; conditions: SNB-75, 48 h, read-out: Activity
# OVCAR-4 = assay: Cytotoxicity against human OVCAR4 cells assessed as cell growth at 10 uM; conditions: read-out: Activity; in short: as §2
# SF-268 = assay: Growth inhibition of human SF268 cells after 48 hrs by sulforhodamine B assay; conditions: SF-268, 48 h; for CC50: read-out: LC50 (the source's name); in short: as §1
# T47D = assay: Cytotoxicity against human T47D cells assessed as cell growth at 0.01 uM after 48 hrs by sulforhodamine B assay; conditions: read-out: Activity
# A498 = assay: Cytotoxicity against human A498 cells assessed as cell growth at 10 uM after 48 hrs by sulforhodamine B assay; conditions: A498, 48 h, read-out: Activity; in short: as §3
# OVCAR-3 = assay: Cytotoxicity against human OVCAR-3 cells assessed as cell growth at 1 uM after 48 hrs by sulforhodamine B assay; conditions: OVCAR-3, 48 h, read-out: Activity
# [3] = Cytotoxicity against human Hs 578T cells assessed as cell growth at 100 nM after 48 hrs by sulforhodamine B assay; conditions: read-out: Activity
# SNB-75 [4] = assay: Cytotoxicity against human SNB75 cells assessed as cell growth at 10 uM; conditions: read-out: Activity; in short: as §2
# A549 = assay: Cytotoxicity against human A549 cells assessed as cell growth at 10 uM; conditions: read-out: Activity; in short: as §4
# BT-549 = assay: Cytotoxicity against human BT549 cells assessed as cell growth at 100 nM after 48 hrs by sulforhodamine B assay; conditions: BT-549, 48 h, read-out: Activity; in short: as §3
# HOP-92 = assay: Cytotoxicity against human HOP92 cells assessed as cell growth at 1 uM after 48 hrs by sulforhodamine B assay; conditions: HOP-92, 48 h, read-out: Activity
# HCT-116 = assay: Cytotoxicity against human HCT116 cells assessed as cell growth at 0.01 uM after 48 hrs by sulforhodamine B assay; conditions: HCT-116, 48 h, read-out: Activity
# HL-60(TB) = assay: Cytotoxicity against human HL-60(TB) cells assessed as cell growth at 1 uM after 48 hrs by sulforhodamine B assay; conditions: HL-60, 48 h, read-out: Activity
# In short: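 NCI 60-cell panel. Cells are grown in RPMI 1640 with 5% FBS and 2 mM L-glutamine, seeded at 5000–40,000 cells/well according to doubling time, and preincubated 24 h. Time-zero plates are TCA-fixed. Compound from DMSO stock is given at five 10-fold or 1/2-log concentrations for 48 h at 37 °C, 5% CO2. Suspension cells are fixed with 80% TCA (final 16%) and SRB-stained, with absorbance at 515 nm. Percent growth is derived from Tz, control and test readings.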
# SF-539 = assay: Cytotoxicity against human SF539 cells assessed as cell growth at 0.01 uM after 48 hrs by sulforhodamine B assay; conditions: SF-539, 48 h, read-out: Activity
# KM12 = assay: Cytotoxicity against human KM12 cells assessed as cell growth at 0.001 uM after 48 hrs by sulforhodamine B assay; conditions: KM12, 48 h, read-out: Activity
# DU-145 = assay: Cytotoxicity against human DU145 cells assessed as cell growth at 10 uM; conditions: read-out: Activity; in short: as §4
# NCI-H522 [5] = assay: Cytotoxicity against human NCI-H522 cells assessed as cell growth at 0.001 uM after 48 hrs by sulforhodamine B assay; conditions: NCI-H522, 48 h, read-out: Activity
# OVCAR-5 = assay: Growth inhibition of human OVCAR5 cells after 48 hrs by sulforhodamine B assay; conditions: OVCAR-5, 48 h; for CC50: read-out: LC50 (the source's name); in short: as §1
# NCI-H522 [6] = assay: Cytotoxicity against human NCI-H522 cells assessed as cell growth at 10 uM after 48 hrs by sulforhodamine B assay; conditions: NCI-H522, 48 h, read-out: Activity
SMILES,GI50 (UACC-257) [µM],TGI (UACC-257) [µM],CC50 (UACC-257) [µM],growth at 1 µM [1] [%],growth at 10 µM (IGROV-1) [%],growth at 10 µM (SK-MEL-28) [%],growth at 0.01 µM (COLO 205) [%],growth at 1 µM (UO-31) [%],growth at 0.01 µM (SN12C) [%],growth at 10 µM (786-0) [%],growth at 0.001 µM (HT-29) [%],growth at 0.1 µM (CCRF-CEM) [%],growth at 1 µM (SNB-75 [2]) [%],growth at 10 µM (OVCAR-4) [%],GI50 (SF-268) [µM],TGI (SF-268) [µM],CC50 (SF-268) [µM],growth at 0.01 µM (T47D) [%],growth at 10 µM (A498) [%],growth at 1 µM (OVCAR-3) [%],other results
COc1cc(C)cc(-c2c(-c3ccnc(-c4ccc(C(C)=O)cc4)c3)cnn2CC#N)c1,5.24,> 100,> 100,-23,14,62,102,11,93,67.2,110,84,-5,80.2,3.14,> 100,> 100,92,27,-10,growth at 0.1 µM [3]: 71%; growth at 10 µM (SNB-75 [4]): 57.9%; growth at 10 µM (A549): 91.4%; growth at 0.1 µM (BT-549): 82%; growth at 1 µM (HOP-92): -9%; growth at 0.01 µM (HCT-116): 91%; growth at 1 µM (HL-60(TB)): 20%; growth at 0.01 µM (SF-539): 98%; growth at 0.001 µM (KM12): 100%; growth at 10 µM (DU-145): 103%; growth at 0.001 µM (NCI-H522 [5]): 86%; GI50 (OVCAR-5): > 100 µM; TGI (OVCAR-5): > 100 µM; CC50 (OVCAR-5): > 100 µM; growth at 10 µM (NCI-H522 [6]): -10%
Cc1cc(O)cc(-c2nn(CC#N)cc2-c2ccnc(-c3ccc(Oc4ccccc4)cc3)c2)c1,2.38,8.38,31.7,-23,-74,63.3,99,19,88,58.1,95,86,30,49.8,3.96,15.5,41.4,86,-92,-63,growth at 0.1 µM [3]: 82%; growth at 10 µM (SNB-75 [4]): 40%; growth at 10 µM (A549): 42%; growth at 0.1 µM (BT-549): 84%; growth at 1 µM (HOP-92): -67%; growth at 0.01 µM (HCT-116): 94%; growth at 1 µM (HL-60(TB)): -27%; growth at 0.01 µM (SF-539): 88%; growth at 0.001 µM (KM12): 91%; growth at 10 µM (DU-145): 76.7%; growth at 0.001 µM (NCI-H522 [5]): 83%; GI50 (OVCAR-5): 4.84 µM; TGI (OVCAR-5): 19.2 µM; CC50 (OVCAR-5): 48.3 µM; growth at 10 µM (NCI-H522 [6]): -93%
COc1cc(C)cc(-c2nn(CC#N)cc2-c2ccnc(-c3ccc(N(C)C)cc3)c2)c1,0.448,> 100,> 100,-13,-6,32.4,116,18,90,5.8,103,24,-12,17.1,0.478,8.9,> 100,104,-33,-41,growth at 0.1 µM [3]: -19%; growth at 10 µM (SNB-75 [4]): -25.5%; growth at 10 µM (A549): 21.1%; growth at 0.1 µM (BT-549): 66%; growth at 1 µM (HOP-92): 9%; growth at 0.01 µM (HCT-116): 97%; growth at 1 µM (HL-60(TB)): -1%; growth at 0.01 µM (SF-539): 107%; growth at 0.001 µM (KM12): 93%; growth at 10 µM (DU-145): 2.87%; growth at 0.001 µM (NCI-H522 [5]): 77%; GI50 (OVCAR-5): 3.98 µM; TGI (OVCAR-5): > 100 µM; CC50 (OVCAR-5): > 100 µM; growth at 10 µM (NCI-H522 [6]): -64%
Cc1cc(O)cc(-c2nn(CC#N)cc2-c2ccnc(-c3ccc(N(C)C)cc3)c2)c1,4.35,35.6,> 100,-15,-37,38.1,95,19,90,26.2,101,96,-22,29.9,3.55,16.9,77.9,90,-33,-40,growth at 0.1 µM [3]: 82%; growth at 10 µM (SNB-75 [4]): -12.8%; growth at 10 µM (A549): 39%; growth at 0.1 µM (BT-549): 87%; growth at 1 µM (HOP-92): 25%; growth at 0.01 µM (HCT-116): 98%; growth at 1 µM (HL-60(TB)): 2%; growth at 0.01 µM (SF-539): 92%; growth at 0.001 µM (KM12): 91%; growth at 10 µM (DU-145): 80.3%; growth at 0.001 µM (NCI-H522 [5]): 87%; GI50 (OVCAR-5): 1.49 µM; TGI (OVCAR-5): 60.4 µM; CC50 (OVCAR-5): > 100 µM; growth at 10 µM (NCI-H522 [6]): -57%
COc1cc(C)cc(-c2c(-c3ccnc(-c4ccc(N(C)C)cc4)c3)cnn2CC#N)c1,0.0359,> 100,> 100,18,-6,42.1,72,12,75,-1.5,94,11,10,26,0.302,> 100,> 100,36,7,3,growth at 0.1 µM [3]: 23%; growth at 10 µM (SNB-75 [4]): -21.1%; growth at 10 µM (A549): 22.2%; growth at 0.1 µM (BT-549): -18%; growth at 1 µM (HOP-92): -20%; growth at 0.01 µM (HCT-116): 44%; growth at 1 µM (HL-60(TB)): -27%; growth at 0.01 µM (SF-539): 79%; growth at 0.001 µM (KM12): 95%; growth at 10 µM (DU-145): 3.17%; growth at 0.001 µM (NCI-H522 [5]): 96%; GI50 (OVCAR-5): > 100 µM; TGI (OVCAR-5): > 100 µM; CC50 (OVCAR-5): > 100 µM; growth at 10 µM (NCI-H522 [6]): -52%
